Published values gathered from unrelated publications.
Compare with care: the assays were run in different laboratories. pIC50: −log10 of the molar value.
CYP2C19: Cytochrome P450 2C19 (CYP2C19, Homo sapiens, UniProt P33261)
UGT1A4: UDP-glucuronosyltransferase 1A4 (UGT1A4, Homo sapiens, UniProt P22310)

| Compound | tested on | assay | test system | conditions | measurement | value |
| --- | --- | --- | --- | --- | --- | --- |
| COC(=O)C1CCN(C(=O)c2ccc(N(Cc3ccccc3)Cc3cnc4nc(N)nc(N)c4n3)cc2)CC1 | CYP2C19 | enzyme activity, inhibitor, luciferase | – | 10 µM | inhibition | 107% |
| N=C(N)NCc1ccc(NC(=O)c2ccc(C(=O)Nc3ccc(C4=CCN(C(=N)N)CC4)cc3)nc2)cc1 | NIH3T3 | cell growth or viability, MTS | – | 24 h | CC50 | > 117 µM |
| COC(=O)C1CCN(C(=O)c2ccc(N(CCO)Cc3cnc4nc(N)nc(N)c4n3)cc2)CC1 | CYP2C19 | enzyme activity, inhibitor, luciferase | – | 10 µM | inhibition | -24.5% |
| C=CC(=O)N1CC2CC(n3nc(-c4ccc(C(=O)Nc5ccccn5)cc4)c4c(N)ncnc43)CC2C1 (stereo not drawn) | – | – | male Wistar rat, plasma | oral, 10 mg/kg | Tmax | 2 h |
| N=C(N)N1CC=C(c2coc(C(=O)Nc3ccc(C4=CCN(C(=N)N)CC4)c(F)c3)c2)CC1 | NIH3T3 | cell growth or viability, MTS | – | 24 h | CC50 | 68 µM |
| C[C@@H]1C[C@@H](c2ccc(Br)cc2)c2c(cc3ccccn23)C(=O)O1 (racemic) | HFF-1 | cell growth or viability, resazurin | – | 72 h | CC50 | > 100 µM |
| COc1cc2c3c(n(CCCN4CCOCC4)c(=O)c2cc1OC)-c1cc2c(cc1C3=O)OCO2 | – | – | female beagle dog, plasma | intravenous, 10 mg/m², infusion | Cmax | 75.7 ng/mL |
| C[C@H](O)c1cc(C(=O)N[C@@H](C)Cn2ccc(-c3ccc(C#N)c(Cl)c3)n2)n[nH]1 | UGT1A4 | enzyme activity, inhibitor | human, liver microsomes | – | pIC50 | < 4.00 |
| CN(CCC(=O)O)C(=O)c1ccc2c(c1)CC[C@@H]1[C@@H]2CC[C@]2(C)C(c3cncc(F)c3)=CC[C@@H]12 | UGT1A4 | enzyme activity, inhibitor | – | – | pIC50 | < 4.52 |
| [11CH3]Oc1cccc(CCc2cc(O)c(=O)[nH]n2)c1 | ATP-dependent translocase ABCB1 (Abcb1a, Mus musculus, UniProt P21447) | – | mouse, brain | 30 min | tracer uptake | 0.23 %ID/g |
| NC(=O)C1CCCN1C(=O)Cc1ccc(N(CCCO)Cc2cnc3nc(N)nc(N)c3n2)cc1 (stereo not drawn) | CYP2C19 | enzyme activity, inhibitor, luciferase | – | 10 µM | inhibition | -4.55% |
| N=C(N)N1CC=C(c2ccc(NC(=O)c3ccc(C4=CCN(C(=N)N)CC4)cc3)cc2)CC1 | NIH3T3 | cell growth or viability, MTS | – | 24 h | CC50 | 41 µM |
